Results of several laboratories.
Protocols differ between the studies behind these lines.
Read-out: thermal stability
Technique: DSF
GAK: Cyclin-G-associated kinase (GAK, Homo sapiens, UniProt O14976)
DCLK1: Serine/threonine-protein kinase DCLK1 (DCLK1, Homo sapiens, UniProt O15075)
lecA: PA-I galactophilic lectin (lecA, Pseudomonas aeruginosa, UniProt Q05097)
SIRT2: NAD-dependent protein deacetylase sirtuin-2 (SIRT2, Homo sapiens, UniProt Q8IXJ6)

| Compound | target | concentration | ΔTm [°C] |
| --- | --- | --- | --- |
| FC(F)(F)c1ccc2nccc(Nc3cccc(I)c3)c2c1 | GAK | 10 µM | 2.6 |
| Cn1c2c(c3ccc(Cl)c(Cl)c31)C(C#N)C(C)(C)NC2=O (centres unmarked) | DCLK1 | 10 µM | 0.4 |
| Cc1ccc(O)c(O)c1 | lecA | 4 mM | -11 |
| COc1ccc2nccc(Nc3cc(OC)c(OC)c(OC)c3)c2c1 | GAK | 10 µM | 6 |
| COCCn1cc(COc2cccc(Cc3cnc(NC(=O)CSc4nc(-c5ccccc5)cc(-c5ccccc5)n4)s3)c2)nn1 | SIRT2 | 25 µM | 1.4 |
| Cn1c2c(c3ccc(Cl)c(Cl)c31)C(C#N)C1(CCCC1)NC2=O (centres unmarked) | DCLK1 | 10 µM | 0 |
| O=C(c1ccccc1)c1ccc(O)c(O)c1 | lecA | 4 mM | 0.4 |
| Cc1ccc(Cn2cc(COc3cccc(Cc4cnc(NC(=O)CSc5nc(C)cc(C)n5)s4)c3)nn2)cc1 | SIRT2 | 25 µM | 5.35 |
